ChEMBL document CHEMBL4715734, “Discovery of the Potent and Selective M1 PAM-Agonist N-[(3R,4S)-3-Hydroxytetrahydro-2H-pyran-4-yl]-5-methyl-4-[4-(1,3-thiazol-4-yl)benzyl]pyridine-2-carboxamide (PF-06767832): Evaluation of Efficacy and Cholinergic Side Effects” (J Med Chem, 2016)
≈ marks a conversion by molar mass, not a printed value.

Experiments:
[1] = Unbound plasma concentration in CD-1 mouse at 3.2 mg/kg, sc measured after 2 hrs by LC-MS/MS analysis; type: ADME, organism-based; conditions: in vivo
[2] = Toxicity in male Beagle dog assessed as change in CV end points at 0.3 mg/kg, po by telemetry; type: organism-based, Canis lupus familiaris; conditions: in vivo
Outline: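 Crossover telemetry study in dogs at three oral doses (0.3, 1 and 3 mg/kg), N=4. Endpoints were blood pressure, maximum systolic left ventricular pressure, LV +dP/dt max, activity, heart rate, and RR, QT and QTc intervals, followed up to 9 h post dose.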

[3] = target: T1, Muscarinic acetylcholine receptor M1 (Homo sapiens, UniProt P11229); assay: Partial agonist activity at human muscarinic M1 receptor stably expressed in CHO cells assessed as increase in intracellular calcium level measured after 10 mins by Fluo-8AM dye based FLIPR TETRA method; type: functional, cell-based
T1 sequence (P11229 whole entry): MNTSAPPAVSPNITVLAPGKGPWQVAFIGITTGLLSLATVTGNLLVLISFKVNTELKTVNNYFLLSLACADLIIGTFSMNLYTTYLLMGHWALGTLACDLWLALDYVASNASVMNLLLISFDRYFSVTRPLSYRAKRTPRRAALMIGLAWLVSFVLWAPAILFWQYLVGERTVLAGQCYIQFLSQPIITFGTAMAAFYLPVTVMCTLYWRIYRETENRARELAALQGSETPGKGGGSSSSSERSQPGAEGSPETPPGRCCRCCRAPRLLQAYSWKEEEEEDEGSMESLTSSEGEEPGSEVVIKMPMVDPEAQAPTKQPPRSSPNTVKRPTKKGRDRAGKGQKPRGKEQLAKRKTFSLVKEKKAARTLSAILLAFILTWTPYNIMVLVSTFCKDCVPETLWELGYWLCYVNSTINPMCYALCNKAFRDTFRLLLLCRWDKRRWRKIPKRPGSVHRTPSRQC

[4] = Thermodynamic solubility of compound at pH 6.5; type: physicochemical; conditions: buffer, read-out: Therm_solubility
[5] = Lipophilicity, log D of compound; type: physicochemical; conditions: octanol/water
[6] = Oral bioavailability in rat at 0.5 mg/kg; type: ADME, organism-based; conditions: in vivo
[7] = Toxicity in male rat assessed as increase in body weight at 10 mg/kg, po administered for 14 days; type: organism-based; conditions: in vivo, 336 h, time 14 day
Outline: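 Two-week repeat-dose toxicity study in rats. Oral dosing in 0.5% methylcellulose at 3, 10, 30 (males)/15 (females) mg/kg, N=4/sex/dose. Food intake, body weight gain and histopathology were assessed.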

[8] = fAUC (0 to 24 hrs) in rat at 3 mg/kg, po administered for 14 days; type: ADME, organism-based; conditions: in vivo, 336 h, time 14 day
Outline: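 2-week repeat oral dosing in rats, 0.5% methylcellulose formulation; N=4/sex/dose; doses 3, 10, 30 (males)/15 (females) mg/kg; unbound exposures reported per dose and sex.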

[9] = Toxicity in dog assessed as salivation at 15 mg/kg, po using spray-dried dispersion formulation; type: organism-based, Canis lupus familiaris; conditions: in vivo
[10] = target: T2, Muscarinic acetylcholine receptor M2 (Homo sapiens, UniProt P08172); assay: Positive allosteric modulation of muscarinic M2 receptor (unknown origin) assessed as increase in ACh-induced displacement of [3H]-NMS from M2 receptor
T2 sequence (P08172 whole entry): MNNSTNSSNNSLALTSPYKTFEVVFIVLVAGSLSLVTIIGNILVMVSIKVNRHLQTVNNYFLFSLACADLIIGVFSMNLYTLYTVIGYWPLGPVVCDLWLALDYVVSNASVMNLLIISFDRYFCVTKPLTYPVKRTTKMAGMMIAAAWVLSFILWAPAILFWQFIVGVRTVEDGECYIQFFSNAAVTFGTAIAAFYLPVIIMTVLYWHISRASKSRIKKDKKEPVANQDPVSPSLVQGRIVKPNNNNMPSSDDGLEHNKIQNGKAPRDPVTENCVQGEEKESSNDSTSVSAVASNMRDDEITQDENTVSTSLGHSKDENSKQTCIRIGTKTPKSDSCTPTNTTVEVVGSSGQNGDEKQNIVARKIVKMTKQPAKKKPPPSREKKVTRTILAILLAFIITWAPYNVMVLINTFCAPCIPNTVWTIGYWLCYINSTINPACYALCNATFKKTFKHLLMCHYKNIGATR
Outline: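 Cell lines expressing M2 or M3 were used for [3H]NMS binding. Inhibition of binding by ACh was measured in the presence of fixed compound concentrations of 10, 3, 1, 0.3, 0.1 and 0 µM.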

[11] = Unbound plasma concentration in amphetamine-induced C57BL/6J mouse model of hyperlocomotion at 1 mg/kg, sc measured after 1 hr; type: ADME, organism-based; conditions: in vivo
Outline: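 Satellite PK animals from the mouse aLMA study, N=2/dose. Dosed subcutaneously with a solution in 5/15/80 DMSO/Solutol/water. Plasma and brain were sampled at T = 1 h.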

Mus musculus = assay: In vivo positive allosteric modulation of muscarinic M1 receptor in CD-1 mouse assessed as increase in ACh-induced IP-1 levels in […] tissue administered subcutaneously measured after 2 hrs by HTRF assay; type: functional, organism-based
Outline: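 Mice were dosed subcutaneously with a solution in 5/15/80 DMSO/Solutol/water across a 0.1–10 mg/kg dose series. IP1 accumulation in striatum was measured over a 2 h treatment and expressed as fold increase over baseline for each animal. Compound levels were measured in striatal tissue at 2 h (N=5/dose), and unbound brain concentration was derived from these.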

Cp(f) [1]: 0.176 µM
EC50 [3]: ≥ 3.9 µM
solubility thermodynamic [4]: 2.7 µg/mL (≈ 6.59 µM)
logD [5]: 2.2
bioavailability [6]: 112%
fAUC [8]: 1856 nM·h
Activity [10]: Not Active
Cp(f) [11]: 0.0761 µM
SMILES: Cc1cnc(C(=O)N[C@H]2CCOC[C@@H]2O)cc1Cc1ccc(-c2cscn2)cc1
Activity [2]: Non-Toxic
Activity [7]: Non-Toxic
Activity [9]: Toxic
Activity (Mus musculus): Dose-dependent effect
